MITF act = activators of MITF-driven TRPM1 promoter activity in SK-MEL-5 cells. 300,000 compounds, 0.75% hits. SK-MEL-5 TRPM1-promoter luciferase, 24 h; % of positive control, neutral wells = 0. activation, % at 12.5 µM;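 active = mean activation of at least 80% with every replicate also reaching 80%; inconclusive = mean reaches 80% but some replicate falls short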;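 also: 0% = neutral control wells and 100% = parthenolide positive control wells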
esBAF inh = blocks esBAF chromatin remodeling in mouse ES cells. Bmi1-luciferase knock-in reporter, 24 h; 100% = twice the neutral-well signal. reporter increase, % at 12.5 µM. 350,000 compounds, 2% hits. AID 602393; in the data active = activation above about 40%; inconclusive = no clear call, values can overlap the other calls;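 also: 0% = median of the plate's neutral control wells and 100% = double that signal; a rise in the Bmi1 reporter signal indicates esBAF inhibition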
Casp6 inh = caspase-6 (human) enzyme inhibition | 350,000 compounds, 0.53% hits | AID 686996 | inhibition, % at 12.5 µM | purified caspase-6, Z-VEID-R110 cleavage fluorescence | P55212;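 active = mean inhibition across replicates at least about 35%, with every replicate also reaching that limit, limit read from the data; inconclusive = only one of the two criteria met; inactive = neither criterion met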;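 also: 0% = median of neutral control wells and 100% = no fluorescence left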
Target sequence (P55212 24-179 limits assumed): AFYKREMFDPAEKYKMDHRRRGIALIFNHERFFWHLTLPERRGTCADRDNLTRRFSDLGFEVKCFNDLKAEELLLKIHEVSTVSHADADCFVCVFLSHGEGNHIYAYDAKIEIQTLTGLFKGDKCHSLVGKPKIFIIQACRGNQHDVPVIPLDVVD
Target sequence (P55212 194-293 limits assumed): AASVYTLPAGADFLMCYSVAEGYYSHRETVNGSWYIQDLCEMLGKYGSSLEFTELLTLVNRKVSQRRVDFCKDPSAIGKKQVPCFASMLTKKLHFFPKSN
NSD2 inh = blocks human histone methyltransferase NSD2; O96028; NSD2 peptide methylation, AlphaScreen, 120 min; inhibition, % at 12.5 µM; 310,000 compounds, 0.54% hits; in the data active = inhibition above about 50%
Xi reactivation = X-chromosome reactivation activator | XiGFP mouse fibroblasts, % GFP-positive cells imaging, 3 d; cells co-treated with 5-aza-dC sensitizer; scaled so ellipticine positive control = 100% | 360,000 compounds, 0.055% hits | activation, % at 7.58 µM | AID 743238;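 active = mean normalized replicate activation at least 10% and every replicate at or above 10%; inconclusive = only one of the two criteria met; inactive = mean below 10% and not all replicates reach 10%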;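 also: 0% = median of on-plate neutral control wells and 100% = ellipticine 6 µM median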
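Material: SV40-immortalized XiGFP fibroblast cells, line 68-5-11 | Buffer or medium: DMEM containing 5-aza-dC | Dosing: One concentration, pinned | Times: 3 d treatment, 15 min room-temperature fixation | Controls: Ellipticine 6 µM positive control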
Wnt act = activators of Wnt/beta-catenin signaling; Wnt/beta-catenin reporter cell assay, activator, plate reader; activation, % at 9.35 µM; 300,000 compounds, 1.2% hits; in the data active = activation above about 30%, passing the limit was not always enough; inconclusive = no clear call, values can overlap the other calls;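 also: 0% = neutral control wells and 100% = positive control wells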
Active calls of the source: *. In the library only some 3% were active in any assay of this set; here they are far more common.

What do the screens show for `CCC(=O)N(C)C[C@H]1Oc2cc(-c3ccc(F)cc3)ccc2S(=O)(=O)N([C@H](C)CO)C[C@H]1C`?
esBAF inh: 4; Casp6 inh: -4; Xi reactivation: 1

Results for O=C(NN=C1CCCC1)c1n[nH]c2c1CCCC2 ?
MITF act: 16; Casp6 inh: 1; NSD2 inh: -2; Xi reactivation: 0; Wnt act: 54*

How did CCNC(=O)C[C@H]1CC[C@H](NS(=O)(=O)c2ccc(F)cc2)[C@@H](CO)O1 do in these assays?
esBAF inh: -2; Casp6 inh: -1; Xi reactivation: 0

How did Cc1ccccc1-c1ccc([C@@H]2[C@@H](CO)N3CCCCN(S(C)(=O)=O)C[C@@H]23)cc1 do in these assays?
esBAF inh: -2; Casp6 inh: -2; Xi reactivation: 0

Results for O=C(NC[C@H]1CC[C@@H]2[C@@H](CN2Cc2cc(-c3ccccc3)on2)O1)c1ccc2c(c1)OCO2 ?
Casp6 inh: -3

Results for O=C1NC2=C(C(=O)CCC2)C(c2cccc([N+](=O)[O-])c2)N1 (centres undefined) ?
MITF act: 3; esBAF inh: -1; Casp6 inh: 38*; NSD2 inh: -2; Xi reactivation: 0; Wnt act: 0

How did Cc1ccc(-c2nc3ccccc3nc2NN)cc1 do in these assays?
Casp6 inh: -6; NSD2 inh: -2; Xi reactivation: 0; Wnt act: 44*

Results for Cc1ccc2nc(N3C(=O)C(O)=C(C(=O)c4cc5ccccc5o4)C3c3cccs3)sc2c1 (centres undefined) ?
MITF act: 6; esBAF inh: 45*

How did c1ccc(OCc2nc(-c3ccccc3)no2)cc1 do in these assays?
MITF act: 102*; esBAF inh: 68*; NSD2 inh: -1; Wnt act: 78*

What do the screens show for `O=C(Nc1nc2c(ccc3ccccc32)s1)c1ccco1`?
MITF act: 20; esBAF inh: 27; NSD2 inh: -4; Wnt act: 38*

Results for OC[C@H]1OC(Nc2ccc(N=Nc3ccccc3)cc2)[C@@H](O)[C@@H](O)[C@@H]1O (some centres undefined) ?
Casp6 inh: 3; NSD2 inh: 6; Xi reactivation: 0; Wnt act: 16

What do the screens show for `COc1ccc([C@@H]2CC=CC[C@H](C)Oc3ccccc3C(=O)N(C)[C@@H](C)C(=O)N2)c(OC)c1` (mixture of isomers)?
Xi reactivation: 0

What do the screens show for `Cc1ccccc1Nc1nnc(SCC2CCCCO2)s1` (centres undefined)?
MITF act: 13; esBAF inh: 16; Casp6 inh: 0; NSD2 inh: -28; Xi reactivation: 0; Wnt act: 50*

How did COc1ccc(-c2cc3ccc(OCc4nn[nH]n4)cc3oc2=O)cc1OC do in these assays?
esBAF inh: -9; Casp6 inh: 3; NSD2 inh: -3; Wnt act: -2

How did CCCc1cc(C(=O)Nc2cccnc2)no1 do in these assays?
esBAF inh: 15; Casp6 inh: 0; Xi reactivation: 0; Wnt act: 41*

How did CCCc1nc2ccc(C)cn2c1Cc1cccc(Cl)c1 do in these assays?
esBAF inh: 45*; Casp6 inh: -2; Xi reactivation: 0; Wnt act: 2

How did C[C@H]1CN([C@@H](C)CO)C(=O)c2cccc(NC(=O)Nc3ccc(C(F)(F)F)cc3)c2O[C@@H]1CN(C)C(=O)Nc1ccc2c(c1)OCO2 do in these assays?
esBAF inh: 6; Xi reactivation: 0

What do the screens show for `C[C@@H]1CN([C@H](C)CO)S(=O)(=O)c2ccc(C3=CCCCC3)cc2O[C@H]1CN(C)C(=O)C1CCC1`?
esBAF inh: -2; Casp6 inh: 0; Xi reactivation: 0

Results for O=C(Nc1nc2c(F)cc(F)cc2s1)c1ccco1 ?
esBAF inh: 1; Casp6 inh: -2; Xi reactivation: 0; Wnt act: 46*

Results for CCOC(=O)N/C(N)=N/c1nc2ccccc2s1 ?
esBAF inh: 57*; NSD2 inh: -1; Wnt act: 56*

Results for CS(=O)(=O)N1CC2(C1)[C@@H](c1ccccc1)[C@@H](CO)N2C(=O)C1CCC1 ?
Xi reactivation: 0

How did C[C@H](CO)N1C[C@H](C)[C@@H](CN(C)CC2CCCCC2)Oc2ccc(NC(=O)CCN3CCOCC3)cc2CC1=O do in these assays?
esBAF inh: -1; Casp6 inh: 0; Xi reactivation: 0

Results for CCOc1ccc(Nc2nc3ccccc3n2C)cc1 ?
MITF act: 95*; esBAF inh: 52*; Casp6 inh: 3; NSD2 inh: 15; Xi reactivation: 0; Wnt act: 27

How did CCOc1ccc(C(=O)Nc2ncccc2Cl)cc1 do in these assays?
MITF act: 73; esBAF inh: 66*; Casp6 inh: 3; NSD2 inh: -3; Xi reactivation: 0

How did COc1ccc(S(=O)(=O)N[C@H]2C=C[C@H](CC(=O)NCCc3ccncc3)O[C@@H]2CO)cc1 do in these assays?
esBAF inh: -4; Casp6 inh: -8; Xi reactivation: 0

How did C=CCN1C2CCCC1CC(NC(=S)Nc1ccc(Cl)cc1)C2 (centres undefined) do in these assays?
MITF act: 15; Casp6 inh: -18; NSD2 inh: 25; Xi reactivation: 0; Wnt act: 39*

How did COc1cc(NC(=O)c2ccccc2)ccc1NC(=O)c1cc2ccccc2o1 do in these assays?
MITF act: 8; esBAF inh: 0; Casp6 inh: 0; NSD2 inh: -2; Xi reactivation: 0; Wnt act: 7

Results for CN1CCN(C(=O)/C=C/c2ccc3c(c2)OCO3)CC1 ?
MITF act: 5; Casp6 inh: 1; Xi reactivation: 0; Wnt act: 0

What do the screens show for `CN(C)c1ccc(N/C=C/C(=O)c2ccco2)cc1`?
MITF act: 21; esBAF inh: 2; NSD2 inh: 5; Wnt act: 43*

What do the screens show for `Cc1cccc(NC(=O)COc2ccc(Br)cc2/C=N/O)c1`?
MITF act: 122*; Casp6 inh: 1; NSD2 inh: -2; Xi reactivation: 0; Wnt act: 15

Results for O=C1CSC(=S)N1N=Cc1ccc(OCc2ccccc2)cc1 ?
esBAF inh: 50*; Casp6 inh: -1; NSD2 inh: -2; Xi reactivation: 0; Wnt act: 5

What do the screens show for `C[C@H](CO)N1C[C@H](C)[C@@H](CN(C)C(=O)Nc2ccc(C(F)(F)F)cc2)Oc2ccc(NS(=O)(=O)c3ccc(Cl)cc3)cc2CC1=O`?
esBAF inh: 4; Casp6 inh: 1; Xi reactivation: 0

How did N/C(=N\OC(=O)c1ccc2c(c1)OCO2)c1ccc(Cl)cc1 do in these assays?
MITF act: 106*; esBAF inh: 28; Casp6 inh: 0; NSD2 inh: -2; Wnt act: -2
